Assay results: ChEMBL document CHEMBL4813982, “Novel pyrazolo[4,3-d]pyrimidine microtubule targeting agents (MTAs): Synthesis, structure-activity relationship, in vitro and in vivo evaluation as antitumor agents” (Bioorg Med Chem Lett, 2021)
Active and inactive are the calls of the source. The calls are words filed in the database; no cut-off is given here.

Experiments:
[1] = biological target: T1, Tubulin (Homo sapiens) (UniProt P68371+Q9H4B7+P0DPH7+P68366+Q13509+Q71U36+P04350+Q3ZCM7+P07437+P68363+Q9BQE3+Q6PEY2+Q13885+Q9BVA1+Q9BUF5); test: Inhibition of [3H]colchicine binding to tubulin (unknown origin) at 5 uM relative to control; assay type: protein-complex assay
[2] = biological target: T1, Tubulin (Homo sapiens); test: Inhibition of [3H]colchicine binding to tubulin (unknown origin) at 0.5 uM relative to control; assay type: protein-complex assay
[3] = biological target: Tubulin; test: Inhibition of tubulin assembly (unknown origin); assay type: protein-complex assay, Homo sapiens
[4] = system: MCF7; test: Antiproliferative activity against human MCF7 cells; assay type: functional, cell-based
[5] = system: MCF7; test: Antiproliferative activity against human MCF7 cells expressing TUBB3; assay type: functional, cell-based
[6] = Resistance ratio of EC50 for antiproliferative activity against human MCF7 cells expressing TUBB3 to EC50 for antiproliferative activity against human MCF7 cells; assay type: functional
Outline: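 Resistance ratio: EC50 in MCF-7 cells overexpressing βIII-tubulin divided by EC50 in parental wild-type MCF-7 cells.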

[7] = system: MCF7; test: Potency index, ratio of EC50 of paclitaxel to EC50 of compound for antiproliferative activity against human MCF7 cells; assay type: functional
[8] = system: MCF7; test: Potency index, ratio of EC50 of paclitaxel to EC50 of compound for antiproliferative activity against human MCF7 cells expressing TUBB3; assay type: functional
[9] = system: OVCAR-8; test: Antiproliferative activity against human OVCAR-8 cells; assay type: functional, cell-based
[10] = system: NCI/ADR-RES; test: Antiproliferative activity against human NCI/ADR-RES cells overexpressing Pgp; assay type: functional, cell-based
[11] = system: MCF7; test: Antitumor activity against human MCF7 cells expressing TUBB3 xenografted in athymic mouse assessed as reduction in tumor growth at 30 mg/kg administered twice in a week; assay type: functional, organism-based
Outline: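 βIII-tubulin-overexpressing MCF-7 cells in Matrigel implanted into mammary fat pad #4 of 8-week-old female athymic mice. […] Tumor volumes measured over time and analysed by two-way repeated-measures ANOVA. Body weight change at day 41 analysed by one-way ANOVA. n = 7 control, 8 per treated group.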

[12] = Toxicity in athymic mouse xenografted with human MCF7 cells expressing TUBB3 assessed as effect on body weight at 30 mg/kg administered twice in a week; assay type: organism-based; conditions: in vivo
Outline: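 MCF-7 TUBB3 cells (10^7 in 100 uL Matrigel) implanted into mammary fat pad #4 of 8-week-old female athymic mice. Dosing was 30 mg/kg twice weekly. Body weight was expressed as percent change at day 41 versus starting weight and analysed by one-way ANOVA, n = 8.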

[13] = system: CCRF-CEM; test: Growth inhibition of human CCRF-CEM cells incubated for 48 hrs by sulforhodamine B assay; assay type: functional
[14] = system: HL-60(TB); test: Growth inhibition of human HL-60(TB) cells incubated for 48 hrs by sulforhodamine B assay; assay type: functional
[15] = system: K562; test: Growth inhibition of human K562 cells incubated for 48 hrs by sulforhodamine B assay; assay type: functional
[16] = system: MOLT-4; test: Growth inhibition of human MOLT-4 cells incubated for 48 hrs by sulforhodamine B assay; assay type: functional
[17] = system: RPMI-8226; test: Growth inhibition of human RPMI-8226 cells incubated for 48 hrs by sulforhodamine B assay; assay type: functional
[18] = system: SR; test: Growth inhibition of human SR cells incubated for 48 hrs by sulforhodamine B assay; assay type: functional
[19] = system: A549; test: Growth inhibition of human A549 cells incubated for 48 hrs by sulforhodamine B assay; assay type: functional
[20] = system: EKVX; test: Growth inhibition of human EKVX cells incubated for 48 hrs by sulforhodamine B assay; assay type: functional
[21] = system: HOP-62; test: Growth inhibition of human HOP-62 cells incubated for 48 hrs by sulforhodamine B assay; assay type: functional
[22] = system: HOP-92; test: Growth inhibition of human HOP-92 cells incubated for 48 hrs by sulforhodamine B assay; assay type: functional
[23] = system: NCI-H226; test: Growth inhibition of human NCI-H226 cells incubated for 48 hrs by sulforhodamine B assay; assay type: functional
[24] = system: NCI-H23; test: Growth inhibition of human NCI-H23 cells incubated for 48 hrs by sulforhodamine B assay; assay type: functional
[25] = system: NCI-H322M; test: Growth inhibition of human NCI-H322M cells incubated for 48 hrs by sulforhodamine B assay; assay type: functional
[26] = system: NCI-H460; test: Growth inhibition of human NCI-H460 cells incubated for 48 hrs by sulforhodamine B assay; assay type: functional
[27] = system: NCI-H522; test: Growth inhibition of human NCI-H522 cells incubated for 48 hrs by sulforhodamine B assay; assay type: functional
[28] = system: COLO 205; test: Growth inhibition of human COLO 205 cells incubated for 48 hrs by sulforhodamine B assay; assay type: functional
[29] = system: HCC 2998; test: Growth inhibition of human HCC 2998 cells incubated for 48 hrs by sulforhodamine B assay; assay type: functional
[30] = system: HCT-116; test: Growth inhibition of human HCT-116 cells incubated for 48 hrs by sulforhodamine B assay; assay type: functional
[31] = system: HCT-15; test: Growth inhibition of human HCT-15 cells incubated for 48 hrs by sulforhodamine B assay; assay type: functional
[32] = system: HCT-29; test: Growth inhibition of […] incubated for 48 hrs by sulforhodamine B assay; assay type: functional
[33] = system: KM12; test: Growth inhibition of human KM12 cells incubated for 48 hrs by sulforhodamine B assay; assay type: functional
[34] = system: SW-620; test: Growth inhibition of human SW-620 cells incubated for 48 hrs by sulforhodamine B assay; assay type: functional
[35] = system: SF-268; test: Growth inhibition of human SF-268 cells incubated for 48 hrs by sulforhodamine B assay; assay type: functional
[36] = system: SF-295; test: Growth inhibition of human SF-295 cells incubated for 48 hrs by sulforhodamine B assay; assay type: functional
[37] = system: SF-539; test: Growth inhibition of human SF-539 cells incubated for 48 hrs by sulforhodamine B assay; assay type: functional
[38] = system: SNB-19; test: Growth inhibition of human SNB-19 cells incubated for 48 hrs by sulforhodamine B assay; assay type: functional
[39] = system: SNB-75; test: Growth inhibition of human SNB-75 cells incubated for 48 hrs by sulforhodamine B assay; assay type: functional
[40] = system: U-251; test: Growth inhibition of human U-251 cells incubated for 48 hrs by sulforhodamine B assay; assay type: functional
[41] = system: LOX IMVI; test: Growth inhibition of human LOX IMVI cells incubated for 48 hrs by sulforhodamine B assay; assay type: functional
[42] = system: Malme-3M; test: Growth inhibition of human Malme-3M cells incubated for 48 hrs by sulforhodamine B assay; assay type: functional
[43] = system: M14; test: Growth inhibition of human M14 cells incubated for 48 hrs by sulforhodamine B assay; assay type: functional
[44] = system: MDA-MB-435; test: Growth inhibition of human MDA-MB-435 cells incubated for 48 hrs by sulforhodamine B assay; assay type: functional
[45] = system: SK-MEL-2; test: Growth inhibition of human SK-MEL-2 cells incubated for 48 hrs by sulforhodamine B assay; assay type: functional
[46] = system: SK-MEL-28; test: Growth inhibition of human SK-MEL-28 cells incubated for 48 hrs by sulforhodamine B assay; assay type: functional
[47] = system: SK-MEL-5; test: Growth inhibition of human SK-MEL-5 cells incubated for 48 hrs by sulforhodamine B assay; assay type: functional
[48] = system: UACC-257; test: Growth inhibition of human UACC-257 cells incubated for 48 hrs by sulforhodamine B assay; assay type: functional
[49] = system: UACC-62; test: Growth inhibition of human UACC-62 cells incubated for 48 hrs by sulforhodamine B assay; assay type: functional
[50] = system: IGROV-1; test: Growth inhibition of human IGROV-1 cells incubated for 48 hrs by sulforhodamine B assay; assay type: functional
[51] = system: OVCAR-3; test: Growth inhibition of human OVCAR-3 cells incubated for 48 hrs by sulforhodamine B assay; assay type: functional
[52] = system: OVCAR-4; test: Growth inhibition of human OVCAR-4 cells incubated for 48 hrs by sulforhodamine B assay; assay type: functional
[53] = system: OVCAR-5; test: Growth inhibition of human OVCAR-5 cells incubated for 48 hrs by sulforhodamine B assay; assay type: functional
[54] = system: OVCAR-8; test: Growth inhibition of human OVCAR-8 cells incubated for 48 hrs by sulforhodamine B assay; assay type: functional
[55] = system: NCI/ADR-RES; test: Growth inhibition of human NCI/ADR-RES cells incubated for 48 hrs by sulforhodamine B assay; assay type: functional
[56] = system: SK-OV-3; test: Growth inhibition of human SK-OV-3 cells incubated for 48 hrs by sulforhodamine B assay; assay type: functional
[57] = system: 786-0; test: Growth inhibition of human 786-0 cells incubated for 48 hrs by sulforhodamine B assay; assay type: functional
[58] = system: A498; test: Growth inhibition of human A498 cells incubated for 48 hrs by sulforhodamine B assay; assay type: functional
[59] = system: ACHN; test: Growth inhibition of human ACHN cells incubated for 48 hrs by sulforhodamine B assay; assay type: functional
[60] = system: CAKI-1; test: Growth inhibition of human CAKI-1 cells incubated for 48 hrs by sulforhodamine B assay; assay type: functional
[61] = system: RXF 393; test: Growth inhibition of human RXF 393 cells incubated for 48 hrs by sulforhodamine B assay; assay type: functional
[62] = system: SN12C; test: Growth inhibition of human SN12C cells incubated for 48 hrs by sulforhodamine B assay; assay type: functional
[63] = system: TK-10; test: Growth inhibition of human TK-10 cells incubated for 48 hrs by sulforhodamine B assay; assay type: functional
[64] = system: UO-31; test: Growth inhibition of human UO-31 cells incubated for 48 hrs by sulforhodamine B assay; assay type: functional
[65] = system: PC-3; test: Growth inhibition of human PC-3 cells incubated for 48 hrs by sulforhodamine B assay; assay type: functional
[66] = system: DU-145; test: Growth inhibition of human DU-145 cells incubated for 48 hrs by sulforhodamine B assay; assay type: functional
[67] = system: MCF7; test: Growth inhibition of human MCF7 cells incubated for 48 hrs by sulforhodamine B assay; assay type: functional
[68] = system: MDA-MB-231; test: Growth inhibition of human MDA-MB-231 cells incubated for 48 hrs by sulforhodamine B assay; assay type: functional
[69] = system: Hs-578T; test: Growth inhibition of human HS-578T cells incubated for 48 hrs by sulforhodamine B assay; assay type: functional
[70] = system: BT-549; test: Growth inhibition of human BT-549 cells incubated for 48 hrs by sulforhodamine B assay; assay type: functional
[71] = system: T47D; test: Growth inhibition of human T47D cells incubated for 48 hrs by sulforhodamine B assay; assay type: functional
[72] = system: MDA-MB-468; test: Growth inhibition of human MDA-MB-468 cells incubated for 48 hrs by sulforhodamine B assay; assay type: functional
[73] = Resistance ratio of IC50 for antiproliferative activity against human NCI/ADR-RES cells expressing Pgp to IC50 for antiproliferative activity against human OVCAR-8 cells; assay type: functional
Outline: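 Resistance ratio: IC50 in Pgp-overexpressing NCI/ADR-RES cells divided by IC50 in parental OVCAR-8 cells.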

COc1ccc(N(C)c2nc(Cl)nc3cnn(C)c23)cc1
inhibition [1]: 94%
inhibition [2]: 68%
IC50 [3]: 0.45 µM
EC50 [4]: 0.002 µM
EC50 [5]: 0.0033 µM
Ratio EC50 [6]: 1.1
Ratio EC50 [7]: 100
Ratio EC50 [8]: 600
IC50 [9]: 0.009 µM
IC50 [10]: 0.005 µM
TGI [11]: Active
Activity [12]: Non-Toxic
GI50 [13]: 0.00996 µM
GI50 [14]: 0.0112 µM
GI50 [15]: 0.00646 µM
GI50 [16]: 0.0199 µM
GI50 [17]: 0.0153 µM
GI50 [18]: 0.00964 µM
GI50 [19]: 0.0127 µM
GI50 [20]: 0.0155 µM
GI50 [21]: 0.0154 µM
GI50 [22]: 0.016 µM
GI50 [23]: 0.00949 µM
GI50 [24]: 0.0119 µM
GI50 [25]: 0.0141 µM
GI50 [26]: 0.00452 µM
GI50 [27]: 0.0144 µM
GI50 [28]: 0.00978 µM
GI50 [29]: 0.0236 µM
GI50 [30]: 0.00907 µM
GI50 [31]: 0.00514 µM
GI50 [32]: 0.0076 µM
GI50 [33]: 0.0108 µM
GI50 [34]: 0.00667 µM
GI50 [35]: 0.0122 µM
GI50 [36]: 0.0114 µM
GI50 [37]: 0.00876 µM
GI50 [38]: 0.0139 µM
GI50 [39]: 0.0108 µM
GI50 [40]: 0.00797 µM
GI50 [41]: 0.00853 µM
GI50 [42]: 0.0121 µM
GI50 [43]: 0.0106 µM
GI50 [44]: 0.0039 µM
GI50 [45]: 0.021 µM
GI50 [46]: 0.017 µM
GI50 [47]: 0.0146 µM
GI50 [48]: 0.0227 µM
GI50 [49]: 0.0159 µM
GI50 [50]: 0.0133 µM
GI50 [51]: 0.00637 µM
GI50 [52]: 0.0129 µM
GI50 [53]: 0.0118 µM
GI50 [54]: 0.0147 µM
GI50 [55]: 0.00824 µM
GI50 [56]: 0.0139 µM
GI50 [57]: 0.0132 µM
GI50 [58]: 0.0134 µM
GI50 [59]: 0.0084 µM
GI50 [60]: 0.0157 µM
GI50 [61]: 0.00875 µM
GI50 [62]: 0.0158 µM
GI50 [63]: 0.0163 µM
GI50 [64]: 0.01 µM
GI50 [65]: 0.0107 µM
GI50 [66]: 0.00889 µM
GI50 [67]: 0.0108 µM
GI50 [68]: 0.0143 µM
GI50 [69]: 0.0112 µM
GI50 [70]: 0.0241 µM
GI50 [71]: 0.0164 µM
GI50 [72]: 0.00909 µM
Ratio IC50 [73]: 0.55
